Reference: ChEMBL document CHEMBL4390675, “Dopamine D4 Receptor-Selective Compounds Reveal Structure-Activity Relationships that Engender Agonist Efficacy” (J Med Chem, 2019)
Activity calls are given as the source filed them. The calls are words filed in the database; no cut-off is given here.

Assays:
[1] = target: T1, D(3) dopamine receptor (Homo sapiens, UniProt P35462); experiment: Displacement of [3H]N-methylspiperone from human D3 receptor expressed in HEK293 cell membranes measured after 60 mins by scintillation counting method
Method in brief: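 HEK293 cells stably expressing human D3R; membranes in EBSS buffer pH 7.4, stored at −80 °C. 20 μg protein/well with 0.4 nM [3H]N-methylspiperone (final), half-log dilutions in 30% DMSO, in triplicate. 60 min at room temperature, then GF/B filtration. Nonspecific binding with 10 μM (+)-butaclamol.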

[2] = target: T2, D(4) dopamine receptor (Homo sapiens, UniProt P21917); experiment: Displacement of [3H]N-methylspiperone from human D4.4 receptor expressed in HEK293 cell membranes measured after 60 mins by scintillation counting method
T2 sequence (P21917 whole entry): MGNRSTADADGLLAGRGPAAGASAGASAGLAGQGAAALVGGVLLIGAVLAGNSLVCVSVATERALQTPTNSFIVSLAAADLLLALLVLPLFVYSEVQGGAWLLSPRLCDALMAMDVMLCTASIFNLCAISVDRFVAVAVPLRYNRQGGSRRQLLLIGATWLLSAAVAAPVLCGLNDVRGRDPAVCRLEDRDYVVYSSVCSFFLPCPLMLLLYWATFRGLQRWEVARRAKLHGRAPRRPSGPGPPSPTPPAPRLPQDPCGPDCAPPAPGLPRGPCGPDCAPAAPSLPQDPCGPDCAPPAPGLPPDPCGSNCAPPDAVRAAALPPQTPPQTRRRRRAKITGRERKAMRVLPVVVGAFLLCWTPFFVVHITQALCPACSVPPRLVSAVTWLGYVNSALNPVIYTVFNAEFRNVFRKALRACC
Method in brief: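 Frozen HEK293 membranes stably expressing human D4.4R (30 μg/well) in EBSS-bicarbonate buffer, pH 7.4, were incubated with 0.4 nM [3H]N-methylspiperone and half-log compound dilutions (30% DMSO vehicle) for 60 min at room temperature. Nonspecific binding was defined by 10 μM (+)-butaclamol. Samples were filtered on GF/B filters and counted by scintillation.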

[3] = target: T1, D(3) dopamine receptor; experiment: Displacement of [3H](R)-(+)-7-OH-DPAT from human D3 receptor expressed in HEK293 cell membranes measured after 90 mins by scintillation counting method
Method in brief: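 Fresh HEK293 hD3R membranes (40 μg/well) in 50 mM Tris, 10 mM MgCl2, 1 mM EDTA, pH 7.4 were incubated with 0.5 nM [3H]-(R)-(+)-7-OH-DPAT and half-log compound dilutions in 30% DMSO for 90 min at room temperature. Nonspecific binding was defined with 10 μM (+)-butaclamol. Samples were filtered on PEI-soaked GF/B filters and counted by scintillation.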

[4] = target: T2, D(4) dopamine receptor; experiment: Displacement of [3H](R)-(+)-7-OH-DPAT from human D4.4 receptor expressed in HEK293 cell membranes measured after 90 mins by scintillation counting method
Method in brief: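 HEK293 cells stably expressing human D4.4R; membranes used fresh in 50 mM Tris, 10 mM MgCl2, 1 mM EDTA, pH 7.4. 60 μg protein/well with 3 nM [3H]-(R)-(+)-7-OH-DPAT (final), half-log dilutions in 30% DMSO, in triplicate. 90 min at room temperature, then GF/B filtration. Nonspecific binding with 10 μM (+)-butaclamol.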

[5] = target: T3, D(2) dopamine receptor (Homo sapiens, UniProt P14416); experiment: Agonist activity at human D2L receptor expressed in CHOK1 cells assessed as inhibition of forskolin-induced cAMP accumulation measured after 30 mins by Eu-cAMP tracer based TR-FRET assay relative to dopamine; assay type: cell-based; conditions: 0.5 h
[6] = target: T4, D(4) dopamine receptor (Homo sapiens) (UniProt P21917); experiment: Agonist activity at human D4 receptor expressed in CHOK1 cells assessed as inhibition of forskolin-induced cAMP accumulation measured after 30 mins by Eu-cAMP tracer based TR-FRET assay relative to dopamine; assay type: functional, cell-based
T4 sequence (whole entry): T2 sequence (P21917 whole entry)
Method in brief: (§1)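 LANCE Ultra TR-FRET cAMP assay in CHO-K1 cells stably expressing human D2R long isoform or D4R. Cells were plated in HBSS/5 mM HEPES/0.2 μM metabisulfite, then immediately given compound plus forskolin (10 μM final) for 30 min at room temperature. Eu-cAMP tracer and ULight-anti-cAMP were added for 2 h in the dark. Values are % of maximal dopamine signal, nonlinear regression of triplicate runs, n = 3–4.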

[7] = target: T2, D(4) dopamine receptor; experiment: Agonist activity at human D4 receptor expressed in CHOK1 cells assessed as inhibition of forskolin-induced cAMP accumulation measured after 30 mins by Eu-cAMP tracer based TR-FRET assay; assay type: functional, cell-based; conditions: read-out: EC50; method in brief: as §1
[8] = target: T4, D(4) dopamine receptor (Homo sapiens); experiment: Antagonist activity at human D4 receptor expressed in CHOK1 cells assessed as suppression of dopamine-induced inhibition of forskolin-stimulated cAMP accumulation measured after 30 mins by Eu-cAMP tracer based TR-FRET assay relative to dopamine; assay type: functional, cell-based; set-up: concentration or dose not given beside the values
[9] = target: T2, D(4) dopamine receptor; experiment: Antagonist activity at human D4 receptor expressed in CHOK1 cells assessed as suppression of dopamine-induced inhibition of forskolin-stimulated cAMP accumulation measured after 30 mins by Eu-cAMP tracer based TR-FRET assay; assay type: functional, cell-based
[10] = target: T3, D(2) dopamine receptor; experiment: Agonist activity at human D2L receptor expressed in CHOK1 cells assessed as induction of beta-arrestin recruitment measured after 90 mins by luminescence assay relative to control; assay type: cell-based
Method in brief: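 PathHunter enzyme-complementation assay in CHO-K1 cells stably expressing human D2R long isoform, seeded 2625 cells/well and incubated overnight. Compounds diluted in PBS with 0.2 μM sodium metabisulfite, tested at multiple concentrations, 90 min at 37 °C. Detection reagent then 45–60 min at room temperature, luminescence read. Normalized to maximal dopamine response. Nonlinear regression of triplicate runs, n = 3–4.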

[11] = target: T1, D(3) dopamine receptor; experiment: Agonist activity at human D3 receptor expressed in CHOK1 cells assessed as induction of beta-arrestin recruitment measured after 90 mins by luminescence assay relative to control; assay type: cell-based
Method in brief: (§2)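 PathHunter enzyme-complementation assay in CHO-K1 cells stably expressing human D2R long isoform, D3R or D4R, seeded overnight in Ham's F12/10% FBS. Compounds were diluted in PBS with 0.2 μM sodium metabisulfite and applied at multiple concentrations for 90 min at 37 °C. Detection reagent was added for 45–60 min at room temperature, then luminescence was read. Values are % of maximal dopamine response, from nonlinear regression of triplicate runs, mean ± SEM, n = 3–4.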

[12] = target: T1, D(3) dopamine receptor; experiment: Agonist activity at human D3 receptor expressed in CHOK1 cells assessed as induction of beta-arrestin recruitment measured after 90 mins by luminescence assay; assay type: cell-based; conditions: read-out: EC50; method in brief: as §2
[13] = target: T1, D(3) dopamine receptor; experiment: Antagonist activity at human D3 receptor expressed in CHOK1 cells assessed as inhibition of dopamine-induced beta-arrestin recruitment measured after 90 mins by luminescence assay relative to control; assay type: cell-based
Method in brief: (§3)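 Antagonist-mode PathHunter β-arrestin assay in CHO-K1 cells stably expressing human D2R long isoform or D3R, seeded overnight. Compound dilutions in PBS with 0.2 μM metabisulfite were co-incubated with an EC80 dopamine concentration for 90 min at 37 °C. Detection reagent was added for 45–60 min at room temperature, then luminescence was read. Values are % of dopamine EC80 response, from nonlinear regression of triplicate runs, n = 3–4.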

[14] = target: T1, D(3) dopamine receptor; experiment: Antagonist activity at human D3 receptor expressed in CHOK1 cells assessed as inhibition of dopamine-induced beta-arrestin recruitment measured after 90 mins by luminescence assay; assay type: cell-based; conditions: read-out: IC50; method in brief: as §3
[15] = target: T4, D(4) dopamine receptor (Homo sapiens); experiment: Agonist activity at human D4 receptor expressed in CHOK1 cells assessed as induction of beta-arrestin recruitment measured after 90 mins by luminescence assay relative to control; assay type: cell-based; method in brief: as §2
[16] = target: T2, D(4) dopamine receptor; experiment: Agonist activity at human D4 receptor expressed in CHOK1 cells assessed as induction of beta-arrestin recruitment measured after 90 mins by luminescence assay; assay type: cell-based; conditions: read-out: EC50; method in brief: as §2
[17] = target: T4, D(4) dopamine receptor (Homo sapiens); experiment: Antagonist activity at human D4 receptor expressed in CHOK1 cells assessed as inhibition of dopamine-induced beta-arrestin recruitment measured after 90 mins by luminescence assay relative to control; assay type: cell-based; set-up: concentration or dose not given beside the values
[18] = target: T2, D(4) dopamine receptor; experiment: Antagonist activity at human D4 receptor expressed in CHOK1 cells assessed as inhibition of dopamine-induced beta-arrestin recruitment measured after 90 mins by luminescence assay; assay type: cell-based; conditions: read-out: IC50
[19] = target: D(1A) dopamine receptor (Homo sapiens) (UniProt P21728); experiment: Agonist activity at D1 receptor (unknown origin) stably expressed in CHOK1 cells assessed as induction of beta-arrestin recruitment measured after 90 mins by luminescence assay; assay type: cell-based
[20] = target: D(1B) dopamine receptor (Homo sapiens) (UniProt P21918); experiment: Agonist activity at D5 receptor (unknown origin) stably expressed in CHOK1 cells assessed as induction of beta-arrestin recruitment measured after 90 mins by luminescence assay; assay type: cell-based
[21] = target: D(1A) dopamine receptor (Homo sapiens) (UniProt P21728); experiment: Antagonist activity at D1 receptor (unknown origin) stably expressed in CHOK1 cells assessed as inhibition of dopamine-induced beta-arrestin recruitment measured after 90 mins by luminescence assay; assay type: cell-based
[22] = target: D(1B) dopamine receptor (Homo sapiens) (UniProt P21918); experiment: Antagonist activity at D5 receptor (unknown origin) stably expressed in CHOK1 cells assessed as inhibition of dopamine-induced beta-arrestin recruitment measured after 90 mins by luminescence assay; assay type: cell-based

T1 sequence (P35462 whole entry): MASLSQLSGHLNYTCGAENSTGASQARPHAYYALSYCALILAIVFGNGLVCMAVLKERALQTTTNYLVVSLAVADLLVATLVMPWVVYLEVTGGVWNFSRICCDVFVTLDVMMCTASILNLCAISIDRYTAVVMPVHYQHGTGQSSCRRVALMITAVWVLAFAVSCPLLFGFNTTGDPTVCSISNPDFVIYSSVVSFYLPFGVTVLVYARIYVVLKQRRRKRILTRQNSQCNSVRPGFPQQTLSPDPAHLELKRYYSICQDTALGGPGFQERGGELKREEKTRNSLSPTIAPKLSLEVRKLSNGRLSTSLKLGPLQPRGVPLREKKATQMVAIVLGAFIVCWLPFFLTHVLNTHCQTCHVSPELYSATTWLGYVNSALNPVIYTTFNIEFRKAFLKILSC
Sequence of D(1A) dopamine receptor (Homo sapiens) (P21728 whole entry): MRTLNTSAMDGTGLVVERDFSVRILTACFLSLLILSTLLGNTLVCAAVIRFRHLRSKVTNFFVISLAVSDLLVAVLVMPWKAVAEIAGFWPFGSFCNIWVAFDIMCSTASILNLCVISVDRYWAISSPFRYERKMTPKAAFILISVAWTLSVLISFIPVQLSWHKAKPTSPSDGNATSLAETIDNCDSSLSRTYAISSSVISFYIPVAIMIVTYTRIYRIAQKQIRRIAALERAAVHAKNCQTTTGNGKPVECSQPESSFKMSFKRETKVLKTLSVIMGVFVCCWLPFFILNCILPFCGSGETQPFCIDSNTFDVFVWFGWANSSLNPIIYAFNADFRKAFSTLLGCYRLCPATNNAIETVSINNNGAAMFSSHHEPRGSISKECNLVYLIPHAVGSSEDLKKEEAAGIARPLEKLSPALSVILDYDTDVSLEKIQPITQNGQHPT
T3 sequence (P14416 whole entry): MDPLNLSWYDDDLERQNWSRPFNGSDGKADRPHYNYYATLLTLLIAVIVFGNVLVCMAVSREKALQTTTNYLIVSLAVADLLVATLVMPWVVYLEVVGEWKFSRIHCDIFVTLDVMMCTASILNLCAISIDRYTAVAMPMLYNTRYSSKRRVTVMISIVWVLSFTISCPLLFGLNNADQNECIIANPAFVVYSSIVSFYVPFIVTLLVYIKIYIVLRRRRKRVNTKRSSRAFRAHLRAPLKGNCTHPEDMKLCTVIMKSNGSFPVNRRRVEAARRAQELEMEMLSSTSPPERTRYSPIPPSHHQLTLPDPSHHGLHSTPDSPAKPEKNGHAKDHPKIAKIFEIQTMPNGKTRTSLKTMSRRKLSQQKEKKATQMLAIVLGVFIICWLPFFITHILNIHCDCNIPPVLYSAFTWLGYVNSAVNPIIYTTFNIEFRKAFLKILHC
Sequence of D(1B) dopamine receptor (Homo sapiens) (P21918 whole entry): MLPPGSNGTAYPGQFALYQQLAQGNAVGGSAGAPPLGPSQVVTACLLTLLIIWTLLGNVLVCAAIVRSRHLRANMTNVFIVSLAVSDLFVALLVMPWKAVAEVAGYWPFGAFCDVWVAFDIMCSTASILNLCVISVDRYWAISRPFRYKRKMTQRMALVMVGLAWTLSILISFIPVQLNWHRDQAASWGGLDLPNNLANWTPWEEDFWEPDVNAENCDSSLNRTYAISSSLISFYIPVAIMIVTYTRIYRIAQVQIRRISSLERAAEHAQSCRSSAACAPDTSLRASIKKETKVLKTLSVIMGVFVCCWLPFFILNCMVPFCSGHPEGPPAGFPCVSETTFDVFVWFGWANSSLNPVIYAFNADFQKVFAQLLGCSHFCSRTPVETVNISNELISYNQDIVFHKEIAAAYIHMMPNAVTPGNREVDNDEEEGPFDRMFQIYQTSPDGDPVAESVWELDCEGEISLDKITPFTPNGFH

`Cc1cccc(NC(=O)CN2CCN(c3ccccn3)CC2)c1` gave a Ki [1] greater than 10000 nM, a Ki [2] of 212 nM and a Ki [3] of 6480 nM. For the same compound, the Ki [4] was 1.89 nM, the Emax [5] was 19% and the Emax [6] was 64.2%. The EC50 [7] was 3.6 nM, the inhibition [8] was 43.2% and the IC50 [9] was 82.7 nM. The Emax [10] was 23.9%, the Emax [11] was 49.4% and the EC50 [12] was 6350 nM. The inhibition [13] was “inactive”, the IC50 [14] was greater than 100000 nM and the Emax [15] was 30.7%. The EC50 [16] was 394 nM, the inhibition [17] was 78.9% and the IC50 [18] was 313 nM. For the same compound, the Activity [19] was “inactive”, the Activity [20] was “inactive” and the inhibition [21] was “inactive”. The inhibition [22] was “inactive”.
